Results taken from article PMC5388221 (Drug Design, Development and Therapy, 2017).
Where two headings read alike, the source gives them in different places.

Legend:
[1] = system: bloodstream trypomastigotes (BTs) of T. cruzi (Y strain); test: Trypanocidal assay against bloodstream trypomastigotes; format: cell-based, Trypanosoma cruzi; settings: for SI (LC50/EC50), BTs: LC50 on cardiac cells at 24 h, BTs 24 h/37°C; for EC50: read-out: EC50 (µM), BTs
How it was run: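 Bloodstream trypomastigotes come from Swiss mice at peak parasitemia. They are incubated at 5×10^6/mL in RPMI 1640 plus 10% fetal bovine serum with serial dilutions of test compound (0.001–10.6 µM) for 24 h at 37°C. Motile live parasites are counted by light microscopy in a Neubauer chamber; EC50 is a 50% drop versus untreated. SI = 24 h MTT LC50 on uninfected mouse cardiac cells/EC50.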

[2] = system: intracellular amastigotes of T. cruzi (Y strain); test: Effect against intracellular parasites in infected cardiac cell cultures; format: cell-based, Trypanosoma cruzi; settings: for SI (LC50/EC50), intracellular amastigotes: LC50 on cardiac cells at 48 h, 48 h/37°C
How it was run: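 T. cruzi Y strain infects primary embryonic Swiss mouse cardiac cells (parasite:host 10:1, 24 h), which are then washed. Cells are exposed to test compound (0.043–3.5 µM) for 48 h at 37°C in 5% CO2, then Bouin-fixed and Giemsa-stained. Infective index is % infected cells × mean parasites per infected cell; EC50 is 50% index reduction versus untreated. SI = 48 h MTT LC50 (uninfected cells)/EC50.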

[3] = system: intracellular amastigotes of T. cruzi (Y strain); settings: read-out: EC50, infection of T. cruzi-infected CCs; after 48 h of treatment; cited from earlier work
[4] = fast plasmatic clearance profile; cited from earlier work

| Compound | SI (LC50/EC50), BTs [1] | EC50 ([1]; 24 h/37°C, Y strain) [µM] | SI (LC50/EC50), intracellular amastigotes [2] | EC50 [3] [nM] | Half-life [4] [h] | EC50 ([1]; Trypanosoma cruzi, 24 h) [µM] | EC50 ([2]; Trypanosoma cruzi, 48 h, read-out: EC50 (µM), intracellular amastigotes) [µM] |
| --- | --- | --- | --- | --- | --- | --- | --- |
| 2,5-Bis[2-isobutoxy-4-(2-pyridylimino) aminophenyl]furan hydrochloride [DB1890B] | 760 | 0.014 ± 0.007 | 9.7 | 900 |  |  |  |
| 2,5-Bis[2-isopropoxy-4-(2-pyridylimino) aminophenyl]thiophene [DB1957] | 17 | 0.068 ± 0.0014 | 6 |  |  |  |  |
| CC(C)Oc1cc(NC(=N)c2ccccn2)ccc1-c1ccc(-c2ccc(NC(=N)c3ccccn3)cc2OC(C)C)s1 [DB1867, reference compound] |  |  |  | 58 |  |  |  |
| 2,5-Bis[2-(2,2,2-trifluoroethoxy)-4-(2-pyridylimino)aminophenyl]furan [DB1959] | 45 | 0.078 ± 0.01 | 1.6 |  |  |  |  |
| CC1CS(=O)(=O)CCN1/N=C/c1ccc([N+](=O)[O-])o1 (stereo not shown) [nifurtimox] |  |  |  |  | 3 |  |  |
| O=C(Cn1ccnc1[N+](=O)[O-])NCc1ccccc1 [Bz, benznidazole, reference compound] | >77 |  | >360 |  |  | 12.9 ± 1.93 | 3.7 ± 1.72 |
